Test results taken from ChEMBL document CHEMBL3751847, “Novel naphtho[2,1-d]oxazole-4,5-diones as NQO1 substrates with improved aqueous solubility: Design, synthesis, and in vivo antitumor evaluation” (Bioorg Med Chem, 2016).
≈ marks a conversion by molar mass, not a printed value. Calls of active or inactive are those of the source. The calls are words filed in the database; no cut-off is given here.

Tests used:
[1] = test system: A549; test: Cytotoxicity against human A549 cells expressing NQO1 after 2 hrs by MTT assay; format: functional, cell-based; details: A549, 2 h
Summary of the method: (§1)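 MTT assay: cells in RPMI 1640 + 10% FBS seeded at 10,000 cells/mL, attached 16 h, exposed to compound in triplicate for 2 h, washed out, then grown 72 h at 37 °C, 5% CO2; MTT 4 h, formazan in DMSO, A560. Dicoumarol cotreatment 25 µmol·L-1 for 2 h. IC50 from semilog plots of percent control.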

[2] = Solubility of compound in diluted hydrochloric acid buffer solution at pH 3 at 25 deg C for 8 hrs; format: physicochemical
Summary of the method: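 Compounds shaken in diluted hydrochloric acid buffer at pH 3, 25 °C for 8 h.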

[3] = molecular target: T1, NAD(P)H dehydrogenase [quinone] 1 (Homo sapiens, UniProt P15559); test: Drug metabolism assessed as recombinant human NQO1-mediated NADPH oxidation to NADP+ per micromol of protein preincubated for 3 mins followed by NADPH addition measured at 2 s intervals for 5 mins by enzyme labelling instrument-based assay; format: ADME
T1 sequence (P15559 whole entry): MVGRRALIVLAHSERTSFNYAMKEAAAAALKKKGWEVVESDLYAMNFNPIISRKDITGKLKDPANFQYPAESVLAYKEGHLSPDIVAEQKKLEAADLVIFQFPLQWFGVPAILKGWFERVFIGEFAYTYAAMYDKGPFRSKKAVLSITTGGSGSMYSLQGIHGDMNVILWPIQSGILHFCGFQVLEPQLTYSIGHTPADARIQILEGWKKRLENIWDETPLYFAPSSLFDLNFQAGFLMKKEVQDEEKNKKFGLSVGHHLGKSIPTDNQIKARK
Summary of the method: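 NADPH recycling assay: quinones 0.1–50 µmol·L-1 with recombinant human NQO1 1.4 µg/mL in 50 mmol·L-1 potassium phosphate pH 7.4, 3 min preincubation, reaction started with NADPH 400 µmol·L-1; A340 every 2 s for 5 min at 22–25 °C. Slopes from linear 20 s–1 min, compared with no-compound reactions; at least triplicate.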

[4] = molecular target: T1, NAD(P)H dehydrogenase [quinone] 1; test: Binding affinity to recombinant human NQO1 assessed as induction of ROS generation by measuring reduction of cytochrome C per min per mg of NQO1 by spectrophotometric analysis in presence of NQO1 inhibitor dicoumarol
Summary of the method: (§2)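 Superoxide via cytochrome c reduction at 550 nm: 30 µmol·L-1 cytochrome c, 0.2 mmol·L-1 NADPH, recombinant human NQO1 0.1–3.0 µg/mL, quinone 25 µmol·L-1 in 25 mmol·L-1 Tris-HCl pH 7.4 with 0.7 mg/mL BSA and 0.1% Tween-20; dicoumarol 25 µmol·L-1 where stated. Initial rates from linear 0–30 s; at least triplicate.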

[5] = test system: A549; test: Ratio of IC50 for human A549 cells expressing NQO1 in presence of NQO1 inhibitor dicoumarol to IC50 for human A549 cells expressing NQO1 in absence of NQO1 inhibitor dicoumarol; format: functional
Summary of the method: (§3)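 IC50 ratios from the 2 h-exposure/72 h MTT assay: A549 IC50 with 25 µmol·L-1 dicoumarol cotreatment divided by IC50 without; or H596 IC50 divided by A549 IC50.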

[6] = molecular target: T1, NAD(P)H dehydrogenase [quinone] 1; test: Binding affinity to recombinant human NQO1 assessed as induction of ROS generation by measuring reduction of cytochrome C per min per mg of NQO1 by spectrophotometric analysis; summary of the method: as §2
[7] = Lipophilicity, log D of compound at pH 7.4; format: physicochemical; details: buffer
Summary of the method: (§4)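 Neutral aqueous solubility and log D at pH 7.4 by Avdeef–Bucher potentiometric titration on a Gemini Profiler.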

[8] = test system: A549; test: Antitumor activity against human A549 cells xenografted in athymic nude mouse assessed as tumor growth inhibition at 15 mg/kg, iv administered every other day over 21 days relative to vehicle control; format: functional, organism-based
Summary of the method: (§5)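 Athymic nude mice (7–8 weeks) given 5 × 10^6 log-phase A549 cells in the flank; randomized at mean tumor ~100 mm3 (5 mice/group) to vehicle, 15 or 30 mg/kg test agent in dilute HCl buffer pH 3, or positive control in saline; tail-vein injection every other day for three weeks. Caliper volume = a × b²/2, measured daily; wet tumor weight after euthanasia. TGI from weight; T/C = RTV(treated)/RTV(control) × 100, RTV = VT/V0.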

[9] = test system: Mus musculus; test: Toxicity in athymic nude mouse assessed as body weight loss at 15 to 30 mg/kg, iv administered every other day over 21 days relative to vehicle control; format: organism-based; details: in vivo, 504 h
Summary of the method: (§6)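 A549 xenograft nude mice, 5/group, dosed 15 or 30 mg/kg by tail vein every other day for three weeks in dilute HCl buffer pH 3; vehicle group as reference. Body weight tracked over treatment; liver examined for toxic signs.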

[10] = test system: Mus musculus; test: Hepatotoxicity in athymic nude mouse at 15 to 30 mg/kg, iv administered every other day over 21 days relative to vehicle control; format: toxicity, organism-based; details: in vivo, 504 h; summary of the method: as §6
[11] = test system: A549; test: Antitumor activity against human A549 cells xenografted in athymic nude mouse assessed as tumor growth inhibition at 30 mg/kg, iv administered every other day over 21 days relative to vehicle control; format: functional; details: 504 h, read-out: TGI; summary of the method: as §5
[12] = test system: A549; test: Cytotoxicity against human A549 cells expressing NQO1 after 2 hrs in presence of dicoumarol by MTT assay; format: functional, cell-based; details: A549, 2 h; summary of the method: as §1
[13] = Cytotoxicity against human L02 cells after 2 hrs by MTT assay; format: cell-based; details: L02, 2 h; summary of the method: as §1
[14] = test system: A549; test: Antitumor activity against human A549 cells xenografted in athymic nude mouse assessed as tumor volume at 30 mg/kg, iv administered every other day over 21 days (reference value: 1085.8 +/- 298.3 mm'3); format: functional; summary of the method: as §5
[15] = test system: A549; test: Antitumor activity against human A549 cells xenografted in athymic nude mouse assessed as tumor proliferation rate at 30 mg/kg, iv administered every other day over 21 days relative to vehicle-treated control; format: functional; summary of the method: as §5
[16] = Selectivity ratio of IC50 for NQO1-deficient human NCI-H596 cells to IC50 for human A549 cells expressing NQO1; format: cell-based; summary of the method: as §3
[17] = test system: NCI-H596; test: Cytotoxicity against NQO1-deficient human NCI-H596 cells after 2 hrs by MTT assay; format: cell-based; details: NCI-H596, 2 h; summary of the method: as §1
[18] = Intrinsic aqueous solubility of compound by Avdeef-Bucher potentiometric titration assay; format: physicochemical; details: aqueous solution; read-out: Intrinsic_solubility; summary of the method: as §4

Row | Structure (SMILES) | IC50 [1] [µM] | solubility at 8 h [2] [mg/mL] | Drug metabolism [3] [µmol/min] | logD [7] | other results
1 | O=C1C(=O)c2nc(CN3CCOCC3)oc2-c2ccccc21 | 6.9 | > 0.1 | 686 |  | 
2 | O=C1C(=O)c2nc(CN3CCN(Cc4ccccc4)CC3)oc2-c2ccccc21 | 4.6 | > 0.5 | 1360 | 1.88 | Activity [4]: Not Active; Ratio IC50 [5]: >7; Activity [6]: Active; TGI [8]: Active; Activity [9]: Non-toxic; Activity [10]: Non-toxic; inhibition in vivo at 30 mg/kg [11]: 55.6%; IC50 [12]: 64 µM; IC50 [13]: 70 µM; Activity [14]: 440.8 mm3; T/C [15]: 41.4%; Ratio IC50 [16]: > 12; IC50 [17]: 57 µM; solubility [18]: 0.125 mg/mL (≈ 323 µM)
3 | CN(C)Cc1nc2c(o1)-c1ccccc1C(=O)C2=O | 8.7 | > 0.1 | 939 |  | 
4 | CCc1nc2c(o1)-c1ccccc1C(=O)C2=O | 7.6 |  | 955 |  | 
5 | O=C1C(=O)c2nc(CN3CCN(c4ccccc4)CC3)oc2-c2ccccc21 | 7.6 | > 0.1 | 1139 |  | 
6 | COc1ccccc1NCc1nc2c(o1)-c1ccccc1C(=O)C2=O | 11 | > 0.1 | 990 |  | 
7 | Cc1nc2c(o1)-c1ccccc1C(=O)C2=O | 20 |  | 1202 |  | 
8 | Cc1ccc(NCc2nc3c(o2)-c2ccccc2C(=O)C3=O)cc1 | 12 | > 0.1 | 968 |  | 
9 | COc1cccc(NCc2nc3c(o2)-c2ccccc2C(=O)C3=O)c1 | 15 | > 0.1 | 955 |  | 
10 | O=C1C(=O)c2nc(CNc3cccc(F)c3)oc2-c2ccccc21 | 5.2 | < 0.1 | 1391 | 3.18 | solubility [18]: 0.044 mg/mL (≈ 137 µM)
11 | COc1ccc(NCc2nc3c(o2)-c2ccccc2C(=O)C3=O)cc1 | 13 | > 0.1 | 1063 |  | 
12 | CC1(C)CCC2=C(O1)c1ccccc1C(=O)C2=O [LAPACHONE] | 3.7 | < 0.1 | 1210 | 2.85 | Activity [6]: Active; inhibition in vivo at 30 mg/kg [11]: 70.1%; T/C [15]: 29.5%
13 | O=C1C(=O)c2nc(CNc3ccc(Cl)cc3)oc2-c2ccccc21 | 19 | < 0.1 | 1522 | 2.65 | solubility [18]: 0.038 mg/mL (≈ 112 µM)
